Assay results taken from ChEMBL document CHEMBL1132175, “Synthesis and in vivo evaluation of new contrast agents for cardiac MRI” (J Med Chem, 1999).
Values after ≈ are worked out from the molar mass of the structure shown.

Experiments:
[1] = system: Mustela putorius furo; experiment: In vivo Myocardial MRI signal intensity (MRI IE)in ferrets induced by the compound at 50 umol/kg was measured at 0-10 min.; type: functional, Myocardium
Outline: (§1)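 Ferrets received a bolus of 50 µmol/kg Gd complex. BAE and ABE were given as water-soluble pH 7 solutions; ABE used a 1.2-fold ligand excess and 10 mM Gd. BPE, BBE, BHE and BME were given in lecithin/cholesterol liposomes in 0.9% saline/20 mM HEPES pH 7.4. Myocardial signal was read on 1.5 T MRI (head coil) against an agarose phantom and compared with pre-agent control images. Imaging ran over 3 h.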

[2] = system: Mustela putorius furo; experiment: In vivo Myocardial MRI signal intensity (MRI IE)in ferrets induced by the compound at 50 umol/kg was measured at 30-60 min.; type: functional, Myocardium; outline: as §1
[3] = Aqueous solubility of the compound; type: physicochemical; details: water; read-out: S
Outline: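 Gd–ligand 1:1 complexes were made from GdCl3 in water at pH 7.0 over a series of nominal concentrations around the expected precipitation point. Experimental concentration was taken as ΔR1(observed)/ρ1. ρ1 came from one well-dissolved sample whose Gd was measured by ICP-OES.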

[4] = system: Mustela putorius furo; experiment: In vivo Myocardial MRI signal intensity (MRI IE)in ferrets induced by the compound at 50 umol/kg was measured at 180 min.; type: functional, Myocardium; outline: as §1
[5] = system: Mustela putorius furo; experiment: In vivo Myocardial MRI signal intensity (MRI IE)in ferrets induced by the compound at 50 umol/kg was measured at 180 min; type: functional, Myocardium; outline: as §1

Compound: CCC(=O)OCCN(CCN(CCOC(=O)CC)CC(=O)N(CC(=O)O)CC(=O)O)CC(=O)N(CC(=O)O)CC(=O)O
- IE [1]: 34.6%
- IE [2]: 38.4%
- solubility [3]: 7 mM (≈ 4250 µg/mL)
- IE [4]: 47.2%

Compound: CCCCCC(=O)OCCN(CCN(CCOC(=O)CCCCC)CC(=O)N(CC(=O)O)CC(=O)O)CC(=O)N(CC(=O)O)CC(=O)O
- IE [1]: 32.3%
- IE [2]: 41.7%
- solubility [3]: 0.5 mM (≈ 345 µg/mL)
- IE [4]: 30.1%

Compound: CCCC(=O)OCCN(CCN(CCOC(=O)CCC)CC(=O)N(CC(=O)O)CC(=O)O)CC(=O)N(CC(=O)O)CC(=O)O
- IE [1]: 53.1%
- IE [2]: 52.1%
- solubility [3]: 5 mM (≈ 3170 µg/mL)
- IE [4]: 39.3%

Compound: CCCC(=O)OCCN(CCN(CCOC(C)=O)CC(=O)N(CC(=O)O)CC(=O)O)CC(=O)N(CC(=O)O)CC(=O)O
- IE [1]: 42.8%
- IE [2]: 43.6%
- solubility [3]: 25 mM (≈ 15200 µg/mL)
- IE [4]: 38.5%

Compound: CCCCCCCCCCCCCC(=O)OCCN(CCN(CCOC(=O)CCCCCCCCCCCCC)CC(=O)N(CC(=O)O)CC(=O)O)CC(=O)N(CC(=O)O)CC(=O)O
- IE [1]: 55.2%
- IE [2]: 67.2%
- solubility [3]: 0.015 mM (≈ 13.7 µg/mL)
- IE [4]: 65.2%

Compound: CC(=O)OCCN(CCN(CCOC(C)=O)CC(=O)N(CC(=O)O)CC(=O)O)CC(=O)N(CC(=O)O)CC(=O)O
- IE [5]: 10.1%
- IE [1]: 87.2%
- IE [2]: 10.1%
- solubility [3]: 30 mM (≈ 17400 µg/mL)
